SDO1 yeast rescue = restores growth of sdo1-depleted yeast; 140,000 compounds, 0.21% hits; z-score at 10 µM; S. cerevisiae sdo1-depleted JHY4D growth rescue, OD600 30 h; stronger effect = higher value; pdr5 snq2 efflux-pump mutant strain;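 active = z-score above 3 at both the 24 hr and the 30 hr optical density reads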;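 also: z-score against mean and SD of all compound wells on the same plate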
Yeast life ext = yeast lifespan extension | AID 775 | inhibition of the nicotinamide effect, % at 10 µM | 130,000 compounds, 0.68% hits | S. cerevisiae growth with nicotinamide, OD615; deaD strain in restrictive glucose medium;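 active = inhibition above a set limit, placed 3 SD over the median of all compounds, cut at about 26% in these data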;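 also: 0% = nicotinamide-treated wells and 100% = cells grown without nicotinamide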
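System: Modified budding yeast, DeaD strain | Buffer or medium: Restrictive glucose medium | Also added: 1.5 mM nicotinamide | Doses: 10 µM single point, 0.25% DMSO | Schedule: 48 h compound exposure at 30 °C, humidified | Detection: Absorbance at 615 nm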
RAM inhibit = yeast RAM network inhibition; S. cerevisiae dse1pr::URA3 reporter, 5-FOA growth OD615, 2 d; analog-sensitive cbk1-as2 kinase mutant strain; inhibition, % at 50 µM; 190,000 compounds, 1.8% hits; AID 868;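 active = inhibition above a set limit, 3 SD over mean compound inhibition, cut at about 8.4% in these data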;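 also: 0% = DMSO-only wells with no growth and 100% = 10 µM 1-NA-PP1 full growth; inhibition rescues growth on 5-FOA so higher OD means more RAM inhibition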
BB579 growth dn = yeast BB579 growth reduction in restrictive medium; S. cerevisiae BB579 growth, OD615, 48 h; inhibition, % at 10 µM; 140,000 compounds, 0.51% hits;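 active = inhibition above a set limit, 3 SD over the mean compound inhibition, cut at about 44% in these data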
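controls = amphotericin B 10 µg/mL, positive | assay system = DeaD yeast strain BB579 | schedule = 48 h compound exposure at 30 °C after 4 h preincubation | detection = OD615 turbidity measurement | medium = restrictive CSMM-D medium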
The depositor's hits bear a star; nt = no result given. Most compounds without a hit are left out; they make up all but 2.7% or so of the library.

SMILES	SDO1 yeast rescue	Yeast life ext	RAM inhibit	BB579 growth dn
Cc1ccc(Cn2c(C(=O)O)cc3sccc32)cc1	-0.71	26*	7	-34
CCCCOc1ccc(-c2nnn(CC(=O)Nc3ncc(CC(=O)OCC)s3)n2)cc1	-1.9	-2	9.3*	-68
COc1ccccc1NC(=O)C1=C(C)NC2=C(C(=O)CC(c3ccc(OC)c(OC)c3)C2)C1c1coc2ccccc2c1=O (stereo not drawn)	1.1	5	9.8*	-60
CCc1cccc(C)c1NC(=O)CCCSc1nc2ccccc2s1	-0.92	8	8	-19
O=C(N/N=C/c1cccnc1)C1CCCCC1	nt	nt	2	nt
Oc1cccc(C=NCc2ccccc2)c1O	0.2	-19	-2	98*
COc1cc(C)c(C#N)c(OC)n1	0.39	-14	1	-20
CCCCN1C(=O)C(=O)N(CC(=O)N2N=C3/C(=C/c4ccco4)CCCC3C2c2ccco2)C1=O (stereo not drawn)	nt	nt	7	nt
O=C(CSc1ccc(F)cc1)Nc1ccccc1Br	nt	nt	11*	nt
COc1ccc(C(=O)N2CCN(c3nc4cc(C)ccc4cc3C#N)CC2)c(OC)c1	0.11	-14	0	-3
COc1cc(N2CCCC2)c(OC)cc1/C=C(/C#N)c1ccc(Br)cc1	-0.75	-1	8	-24
CCc1cc2c(cc(C(=O)O)n2C)s1	0.22	-6	-1	58*
O=c1oc2ccc(Cl)cc2cc1-c1nnc(Nc2cccc(C(F)(F)F)c2)s1	0.06	6	2	-49
Clc1ccc(COc2ccccc2CNCc2cccnc2)cc1	0.77	49*	2	-14
CSc1ccccc1NC(=O)CO/N=C(\C)c1cc2ccccc2o1	-0.22	-7	9.2*	-9
CC1(C)CC(=O)C(C(=O)Cc2ccccc2[N+](=O)[O-])C(=O)C1	0.51	58*	-1	-35
Cc1cc(F)ccc1S(=O)(=O)Nc1ncnc2sccc12	nt	nt	2	nt
CCOC(=O)c1cc(C#N)c(SCc2cccc3ccccc23)nc1C	-0.03	-9	10*	-18
CCN(CC)c1ccc(-c2nn3c(-c4ccccc4OC)nnc3s2)cc1	-0.83	-12	2	-69
CCOC(=O)c1[nH]c2ccc(OC)cc2c1NC(=O)c1cccc(OC)c1	-1.4	-13	0	-34
COc1ccc2nc(NC(=O)C(NS(=O)(=O)c3cccs3)C(C)C)sc2c1 (stereo not drawn)	0.21	-16	8.8*	-46
O=C(c1ccncc1)N1N=C(C2CC2)CC1(O)C(F)(F)F (stereo not drawn)	nt	nt	1	nt
Cc1ccc(-c2[nH]nc(N)c2N=Nc2cccc(Cl)c2C)cc1	-2.6	-9	5	-41
O=c1c2ccccc2sn1-c1ccccc1	-1.9	41*	3	-7
Cc1ccc(C(=O)Oc2csc(=S)n2C(=O)c2ccc(C)cc2)cc1	0.76	-10	-1	8
SMILES	SDO1 yeast rescue	Yeast life ext	RAM inhibit	BB579 growth dn
Oc1c(C=C2N=c3ccccc3=N2)sc(=S)n1-c1ccccc1	-0.14	-2	0	0
COc1ccc(CNC(=O)CN(C(=O)CCC(=O)Nc2ccccn2)c2cccc(C)c2)cc1	nt	nt	10.2*	nt
COc1ccc([N+](=O)[O-])cc1NC(=O)C(C)Sc1ccc(C)cc1 (stereo not drawn)	-0.79	-6	9.2*	1
CCCCOc1ccc(Cc2c(Cl)nc(SC)nc2N2CCOCC2)cc1	-0.29	6	8	-45
O=C(COC(=O)c1ccccc1Nc1ccccc1)c1ccccc1	2.6	-12	9.8*	-6
CN(Cc1nc(CC2CC2)no1)CC12CC3CC(CC(C3)C1)C2	nt	nt	-1	nt
O=C(Nc1ccc2oc(Cc3ccc(Cl)cc3)nc2c1)c1cccnc1	-1.1	-4	-1	-11
O=S1(=O)C=C(N2CCCCC2)c2ccccc21	-0.16	1	1	-18
CC(=O)/C(=N\Nc1ccc(C)cc1)N1CCOCC1	-0.88	-13	-2	92*
COc1ccc2nc(N/C(=N/S(=O)(=O)c3cccs3)c3ccccc3Cl)sc2c1	nt	nt	3	nt
CNC(=S)N(CCc1c(C)[nH]c2ccccc12)Cc1cc(OC)c(OC)c(OC)c1	-0.29	2	4	-31
CSc1nc(Cl)c(Cc2ccc(OCC(C)C)cc2)c(N2CCOCC2)n1	-0.61	4	8.6*	-19
CNc1ccccc1C(=O)OCC(=O)c1ccccc1	-0.23	-8	1	-22
CS(=O)(=O)N(CC(=O)NCCc1ccccc1)c1cccc([N+](=O)[O-])c1	nt	nt	1	nt
CCc1cccc(CC)c1NC(=O)C1SC(=Nc2ccccc2C)C(c2nc3ccccc3s2)=C1N (stereo not drawn)	-0.15	-1	8.8*	-75
CCOC(=O)C1CCCN(c2ccc(NC(=O)c3snc4c(=O)[nH]c(C)nc34)cc2)C1 (stereo not drawn)	0.1	-7	9.8*	-18
CCOC(=O)C1=CN(Cc2ccc(OC)cc2)C=C(C(=O)OCC)C1c1cccs1	nt	nt	10.2*	nt
COC(=O)N/N=C(/c1ccccc1)C1CCCCC1	nt	nt	3	nt
CCCC(=O)NCCCc1nc2ccccc2n1C	0.1	-3	1	1
Cc1ccc2c(c1)N(CCC(=O)NCc1ccco1)C(=O)CO2	-0.34	-3	0	-34
COC(=O)c1cc(OC)c(OC)cc1NC(=O)C(C)Sc1ccc(C)cc1 (stereo not drawn)	-0.85	-1	3	-42
O=C(O)/C=C/c1cn(Cc2ccccc2)nc1-c1ccccc1	-0.06	-14	-1	-43
COC(=O)c1c(NC(=S)Nc2ccc(CC(=O)O)cc2)sc(C)c1C	0.21	4	10*	-15
CSc1ncc(Cl)c(C(=O)Nc2nnc(SC/C=C/c3ccccc3)s2)n1	-0.27	-7	5	11
O=C(Nc1cccc(S(=O)(=O)Nc2ccccc2F)c1)c1ccc2ccccc2n1	nt	nt	5	nt
SMILES	SDO1 yeast rescue	Yeast life ext	RAM inhibit	BB579 growth dn
COc1ccc(OC)c(NC(=O)CSc2nnc(-c3cccnc3)s2)c1	nt	nt	4	nt
CCOc1cccc(C(=O)Nc2ccc3oc(Cc4ccc(Cl)cc4)nc3c2)c1	-2	-4	11*	-40
COc1ccc(N(C(=O)C(C)C)S(=O)(=O)c2ccc(Cl)cc2)cc1	-0.48	51*	5	-50
CCOC(=O)c1cnc(-n2nc(C)cc2C)nc1NC1CCCCC1	-3.3	-13	-2	98*
Cc1ccc(C(=O)CSc2nnc(COc3cccc(C)c3)o2)cc1	-1.5	-2	9.9*	-30
COC(=O)C(CCCN1C(=O)c2ccccc2C1=O)(NC(C)=O)c1nn[nH]n1 (stereo not drawn)	nt	nt	-1	nt
CC(C)(C)C1=NN(C(=O)c2ccccc2)C(O)(C(C)(C)C)C1 (stereo not drawn)	-0.58	-2	10*	-16
COc1ccc([N+](=O)[O-])cc1NC(=O)CSc1ccc2ccccc2c1	0.16	1	8.4*	-27
CCOC(=O)c1c(C)[nH]c(C)c1C(=O)CSc1nc2ccccc2c(=O)n1-c1ccccc1C	-0.34	5	9.7*	9
Oc1ccc(/C=N/N=C(c2ccccc2)c2ccccc2)c(O)c1O	-1.4	-13	0	90*
Cc1cc(C)c2nc(-c3ccccn3)cc(C(=O)NCCc3ccc(S(N)(=O)=O)cc3)c2c1	nt	nt	10.4*	nt
